Experiments:
[1] = Oral bioavailability in dog at 3 mg/kg; type: ADME, organism-based, Canis lupus familiaris; conditions: in vivo
[2] = Drug uptake in rat liver at 10 mg/kg, po after 6 hrs; type: ADME, organism-based; parameters: dose 10 mg/kg, route oral; conditions: read-out: Drug uptake
Outline: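 Rats dosed orally at 10 mpk. Compound concentration in liver measured at 6 h.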

[3] = AUC (0 to 24 hrs) in rat at 10 mg/kg, po; type: ADME, organism-based; parameters: time < 24 hr, dose 10 mg/kg, route oral; conditions: plasma
Outline: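 Oral dosing to rats at 10 mpk. Plasma exposure monitored over 0–24 h.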

[4] = AUC (0 to 24 hrs) in dog at 3 mg/kg, po; type: ADME, organism-based, Canis lupus familiaris; parameters: time < 24 hr, dose 3 mg/kg, route oral; conditions: plasma
Outline: (§1)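 Oral dosing at 3 mpk to dog and monkey. Plasma exposure monitored over 0–24 h.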

Hepatitis C virus = experiment: Antiviral activity against Hepatitis C virus genotype 1b Con1 infected in human hepatoma cells assessed as inhibition of viral RNA replication by subgenomic replicon assay; type: functional, organism-based, Hepacivirus hominis; conditions: genotype 1b Con 1
Outline: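 Subgenomic 1b-Con1 replicon cells seeded at 5000 cells/well one day before dosing. Compound in DMSO added as 10 serial twofold dilutions in triplicate (final 0.5% DMSO, 10% FBS). Cells harvested three days post dosing. Replicon RNA quantified by real-time RT-PCR (Taqman), normalised to GAPDH RNA as endogenous control. EC50 calculated from the dose-response.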

[5] = AUC (0 to 24 hrs) in cynomolgus monkey at 3 mg/kg, po; type: ADME, organism-based, Macaca fascicularis; parameters: time < 24 hr, dose 3 mg/kg, route oral; conditions: plasma; outline: as §1
[6] = Oral bioavailability in rat at 10 mg/kg; type: ADME, organism-based; conditions: in vivo
[7] = Cytotoxicity against human hepatoma cells after 3 days by MTS assay; type: cell-based
Outline: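 Replicon cells treated the same way as in the replicon activity assay (DMSO vehicle, 10% FBS, 3 days). Viability read three days post dosing by MTS (CellTiter 96 Aqueous One). CC50 is the concentration giving 50% inhibition relative to vehicle-treated cells.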

[8] = Oral bioavailability in cynomolgus monkey at 3 mg/kg; type: ADME, organism-based, Macaca fascicularis; conditions: in vivo
[9] = Cytotoxicity against human hepatoma cells assessed as effect on cellular GAPDH RNA level; type: cell-based
[10] = Cytotoxicity against human hepatoma cells assessed as inhibition of [methyl-14C]thymidine incorporation in DNA after 3 days by scintillation proximity assay; type: cell-based; conditions: for CC50 at 72 h: human hepatoma cells
Outline: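 Replicon cells seeded in scintillating microplates one day before treatment. Various inhibitor concentrations added in triplicate together with [methyl-14C]-thymidine (final 0.5 µCi/mL media) and incubated three days. Incorporated label read by scintillation proximity counting. DNA CC50 is the concentration giving 50% inhibition of thymidine incorporation relative to vehicle-treated cells.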

[11] = AUC (0 to 6 hrs) in rat at 10 mg/kg, po; type: ADME, organism-based; parameters: time < 6 hr, dose 10 mg/kg, route oral; conditions: plasma
Outline: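 Single oral dose of 10 mpk given to rats, as HCl salt. Plasma exposure expressed as AUC over 0–6 h.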

Row | SMILES | bioavailability [1] | concentration at 6 h [2] | AUC(0-t) at 24 h [3] | AUC(0-t) at 24 h [4] | EC50 (Hepatitis C virus) | AUC(0-t) at 24 h [5] | bioavailability [6] | CC50 at 72 h [7] | bioavailability [8] | CC50 [9] | CC50 at 72 h [10] | AUC(0-t) at 6 h [11] | CC25 ([10]; 72 h)
1 | COC[C@@H](C)Nc1nc(C)c(-c2nc3c(C)nccc3s2)c(N[C@@H]2C[C@H](C(C)(C)O)[C@@H](O)[C@H]2O)n1 | 50% | 900 ng/g | 18 µM·h | 4.2 µM·h | 0.02 µM | 10 µM·h | 81% | > 3 µM | 50% | > 3 µM | 25 µM |  | 
2 | COCC(O)(COC)[C@H]1C[C@@H](Nc2nc(NCC3CC3)nc(C)c2-c2nc3c(C)nccc3s2)[C@H](O)[C@@H]1O |  |  |  |  | 0.002 µM |  |  | > 6 µM |  | > 6 µM | 4 µM |  | 
3 | Cc1nc(NCC2CC2)nc(N[C@@H]2C[C@H](C(C)(C)O)[C@@H](O)[C@H]2O)c1-c1nc2c(C)nccc2s1 | 66% | 9500 ng/g | 10 µM·h | 4.9 µM·h | 0.02 µM | 0.3 µM·h | 39% | > 25 µM | 6% | > 25 µM | 25 µM |  | 
4 | COCC1(CNc2nc(C)c(-c3nc4c(C)nccc4s3)c(N[C@@H]3C[C@H](C(C)(C)O)[C@@H](O)[C@H]3O)n2)CC1 |  |  |  |  | 0.02 µM |  |  | > 25 µM |  | > 25 µM |  | 0.7 µM·h | 
5 | Cc1nc(NCCN2CCOCC2)nc(N[C@@H]2C[C@H](C(C)(C)O)[C@@H](O)[C@H]2O)c1-c1nc2c(C)nccc2s1 |  |  |  |  | 0.02 µM |  |  | > 25 µM |  | > 25 µM |  | 0.2 µM·h | 
6 | Cc1nc(NCC(F)(F)F)nc(N[C@@H]2C[C@H](C(C)(C)O)[C@@H](O)[C@H]2O)c1-c1nc2c(C)nccc2s1 |  |  |  |  | 0.01 µM |  |  | > 12 µM |  | 20 µM |  | 1.8 µM·h | 
7 | Cc1nc(N[C@H](C)C2CC2)nc(N[C@@H]2C[C@H](C(C)(C)O)[C@@H](O)[C@H]2O)c1-c1nc2cnccc2s1 |  |  |  |  | 0.03 µM |  |  | 25 µM |  | > 25 µM |  | 11 µM·h | 
8 | COCCNc1nc(C)c(-c2nc3c(C)nccc3s2)c(N[C@@H]2C[C@H](C3(O)CC3)[C@@H](O)[C@H]2O)n1 |  |  |  |  | 0.007 µM |  |  | 13 µM |  | > 25 µM |  | 3.9 µM·h | 
9 | CCOCCNc1nc(C)c(-c2nc3c(C)nccc3s2)c(N[C@@H]2C[C@H](C(O)(COC)COC)[C@@H](O)[C@H]2O)n1 |  |  |  |  | 0.003 µM |  |  | 6 µM |  | > 12 µM |  |  | 
10 | COCCNc1nc(C)c(-c2nc3cnccc3s2)c(N[C@@H]2C[C@H](C(C)(C)O)[C@@H](O)[C@H]2O)n1 |  |  |  |  | 0.05 µM |  |  | > 25 µM |  | > 25 µM |  | 1.3 µM·h | 
11 | Cc1nc(NCC2CCCCO2)nc(N[C@@H]2C[C@H](C(C)(C)O)[C@@H](O)[C@H]2O)c1-c1nc2c(C)nccc2s1 (stereo partly drawn) |  | 1800 ng/g |  |  | 0.004 µM |  |  | > 25 µM |  | > 25 µM |  | 9.9 µM·h | 3 µM
12 | Cc1nc(NCc2c(F)cc(F)cc2F)nc(N[C@@H]2C[C@H](C(C)(C)O)[C@@H](O)[C@H]2O)c1-c1nc2c(C)nccc2s1 |  |  |  |  | 0.004 µM |  |  | > 25 µM |  | > 25 µM |  | 0.4 µM·h | 
13 | Cc1nc(NCC2CC2)nc(N[C@@H]2C[C@H](CO)[C@@H](O)[C@H]2O)c1-c1nc2cnccc2s1 |  |  |  |  |  |  |  |  |  | 3 µM |  |  | 
14 | Cc1nc(N[C@H](C)C2CC2)nc(N[C@@H]2C[C@H](C(C)(C)O)[C@@H](O)[C@H]2O)c1-c1nc2c(C)nccc2s1 | 32% | 13700 ng/g | 19 µM·h | 2.1 µM·h | 0.02 µM | 0.5 µM·h | 54% | > 25 µM | 4% | > 25 µM | > 25 µM |  | 
15 | CSCCNc1nc(C)c(-c2nc3c(C)nccc3s2)c(N[C@@H]2C[C@H](C(C)(C)O)[C@@H](O)[C@H]2O)n1 |  |  |  |  | 0.008 µM |  |  | > 25 µM |  | > 25 µM |  | 1.6 µM·h | 
16 | Cc1nc(NCCN(C)C)nc(N[C@@H]2C[C@H](C(C)(C)O)[C@@H](O)[C@H]2O)c1-c1nc2c(C)nccc2s1 |  |  |  |  | 0.13 µM |  |  | 12 µM |  | 7 µM |  |  | 
17 | CCC(O)(CC)[C@H]1C[C@@H](Nc2nc(NCCOC)nc(C)c2-c2nc3c(C)nccc3s2)[C@H](O)[C@@H]1O |  |  |  |  | 0.01 µM |  |  | > 25 µM |  | > 25 µM |  | 1.4 µM·h | 
18 | Cc1nc(N)nc(N[C@@H]2C[C@H](C(C)(C)O)[C@@H](O)[C@H]2O)c1-c1nc2c(C)nccc2s1 |  |  |  |  | 0.04 µM |  |  | 6 µM |  | 4 µM |  |  | 
19 | COCCNc1nc(C)c(-c2nc3c(C)nccc3s2)c(N[C@@H]2C[C@H](C(C)(C)O)[C@@H](O)[C@H]2O)n1 | 18% | 1900 ng/g | 16 µM·h | 0.9 µM·h | 0.02 µM | 3.7 µM·h | 49% | > 25 µM | 46% | > 25 µM | 7 µM |  | 
20 | Cc1nc(NC2CC2)nc(N[C@@H]2C[C@H](C(C)(C)O)[C@@H](O)[C@H]2O)c1-c1nc2c(C)nccc2s1 |  |  |  |  | 0.05 µM |  |  | > 6 µM |  | > 6 µM |  | 58 µM·h | 
21 | CO[C@H](C)CNc1nc(C)c(-c2nc3c(C)nccc3s2)c(N[C@@H]2C[C@H](C(C)(C)O)[C@@H](O)[C@H]2O)n1 | 56% | 1300 ng/g | 6.7 µM·h | 3.2 µM·h | 0.02 µM | 13 µM·h | 58% | > 25 µM | 45% | > 25 µM | 25 µM |  | 
22 | Cc1nc(N(C)CC2CC2)nc(N[C@@H]2C[C@H](C(C)(C)O)[C@@H](O)[C@H]2O)c1-c1nc2c(C)nccc2s1 |  |  |  |  | 0.09 µM |  |  | 23 µM |  | > 25 µM |  |  | 
23 | Cc1nc(NCC2CC2)nc(N[C@@H]2C[C@H]([C@H](C)O)[C@@H](O)[C@H]2O)c1-c1nc2cnccc2s1.Cl |  |  |  |  | 0.02 µM |  |  | 13 µM |  | 18 µM |  | 1.3 µM·h | 
24 | Cc1nc(NCC2CC2)nc(N[C@@H]2C[C@H](C3(O)CC3)[C@@H](O)[C@H]2O)c1-c1nc2c(C)nccc2s1 |  |  |  |  | 0.004 µM |  |  | > 25 µM |  | > 25 µM |  | 1.6 µM·h | 
25 | Cc1nc(N[C@H](C)c2ccc(OC(F)(F)F)cc2)nc(N[C@@H]2C[C@H](C(C)(C)O)[C@@H](O)[C@H]2O)c1-c1nc2c(C)nccc2s1 |  |  |  |  | 0.18 µM |  |  | > 25 µM |  | > 25 µM |  | 1.2 µM·h | 
26 | CCC(O)(CC)[C@H]1C[C@@H](Nc2nc(NCC3CC3)nc(C)c2-c2nc3c(C)nccc3s2)[C@H](O)[C@@H]1O |  |  |  |  | 0.005 µM |  |  | > 6 µM |  | > 6 µM |  | 10 µM·h | 
27 | Cc1nc(NCC2CC2)nc(N[C@@H]2C[C@H](C(C)(C)O)[C@@H](O)[C@H]2O)c1-c1nc2cnccc2s1.Cl |  |  |  |  | 0.02 µM |  |  | > 12 µM |  | > 12 µM |  | 8.5 µM·h | 

— ChEMBL document CHEMBL2163315, “Synthesis and SAR of geminal substitutions at the C5' carbosugar position of pyrimidine-derived HCV inhibitors” (Bioorg Med Chem Lett, 2012)
